Experimental data published in ChEMBL document CHEMBL4680156, “Discovery of novel pyrido-pyrrolidine hybrid compounds as alpha-glucosidase inhibitors and alternative agent for control of type 1 diabetes” (Eur J Med Chem, 2020).
≈ marks a conversion by molar mass, not a printed value. Calls of active or inactive are those of the source. The calls are words filed in the database; no cut-off is given here.

Assays:
[1] = Permeability of compound at pH 7.4 after 4 hrs by GIT PAMPA method; type: ADME; conditions: read-out: permeability
Summary of the method: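 GIT PAMPA: compound in the donor plate at pH 7.4, with GIT-0 lipid coated on the acceptor membrane and sink buffer in the acceptor plate. Incubated 4 h; donor and acceptor aliquots were read by UV to give permeability.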

[2] = Clearance in human; type: ADME
Summary of the method: (§1)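 Liver microsomes (1.0 mg protein/mL) were incubated with compound at 1 μM; reactions were started with 1 mM NADPH. No-NADPH incubations (0 and 60 min) served as stability controls. Reactions were stopped at 0, 5, 15, 30 and 60 min with ice-cold acetonitrile containing internal standard, then centrifuged. Parent loss was tracked by LC-MS/MS.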

[3] = Drug recovery in mouse plasma at 10 uM after 6 hrs by LC-MS/MS analysis; type: ADME, cell-free; conditions: read-out: Drug recovery
Summary of the method: (§2)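 Equilibrium dialysis: plasma with compound at 10 μM final on one side, 100 mM sodium phosphate pH 7.4 on the other. Equilibrated at 37 ± 1 °C for 6 h with shaking at 500 rpm. Both sides were sampled, proteins precipitated with organic solvent, and supernatants analysed by LC-MS/MS.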

[4] = Drug recovery in human plasma at 10 uM after 6 hrs by LC-MS/MS analysis; type: ADME, cell-free; conditions: read-out: Drug recovery; summary of the method: as §2
[5] = Half life in human liver microsomes at 1 uM up to 60 mins in presence of NADPH by LC-MS/MS analysis; type: ADME, Microsome; summary of the method: as §1
[6] = Inhibition of Saccharomyces cerevisiae alpha-glucosidase using PNPG as substrate incubated for 10 mins by spectrophotometric method
[7] = Stability in mouse liver microsomes assessed as CYP450-mediated drug degradation by measuring proportion of compound metabolised at 1 uM up to 60 mins in presence of NADPH by LC-MS/MS analysis; type: ADME; conditions: read-out: Drug degradation; summary of the method: as §1
[8] = Half life in mouse liver microsomes at 1 uM up to 60 mins in presence of NADPH by LC-MS/MS analysis; type: ADME, Microsome; summary of the method: as §1
Rattus norvegicus = test: Decrease in post prandial glucose level in type 1 diabetic Sprague-Dawley rat model at 60 mg/kg, po administered once daily for 28 days; conditions: time 28.0 day
Saccharomyces cerevisiae [9] = test: Binding affinity to Saccharomyces cerevisiae alpha-glucosidase assessed as protein with alpha-helical structure at 0.64 ug/ml by CD spectroscopic method (reference value: 5.3%); conditions: dose 0.64 µg/ml
Summary of the method: (§3)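 Compound was added at different concentrations to yeast α-glucosidase (30 U/ml). CD spectra were taken with 3 accumulations (negative bands at 209 and 222 nm). α-Helix and β-sheet content were estimated with secondary-structure estimation software.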

[10] = Intrinsic clearance in mouse liver microsomes at 1 uM up to 60 mins in presence of NADPH by LC-MS/MS analysis; type: ADME, Microsome; conditions: 1 h; summary of the method: as §1
[11] = Protein binding in rat plasma assessed as unbound fraction at 10 uM after 6 hrs by LC-MS/MS analysis; type: ADME, cell-free; summary of the method: as §2
[12] = Intrinsic clearance in rat liver microsomes at 1 uM up to 60 mins in presence of NADPH by LC-MS/MS analysis; type: ADME, Microsome; conditions: 1 h; summary of the method: as §1
Saccharomyces cerevisiae [13] = test: Binding affinity to Saccharomyces cerevisiae alpha-glucosidase assessed as decrease in fluorescence intensity at 6.25 to 25 ng/ml after 30 mins by spectrofluorometric method; conditions: dose 6.25-25 ng/ml
Summary of the method: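 Yeast α-glucosidase (1.5 U) was pretreated with compound at 6.25 and 25 ng/ml for 30 min at 37 °C. Intrinsic Trp fluorescence was excited at 295 nm and the emission (peak 330 nm) recorded at 298 K. Quenching was scored against free enzyme.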

[14] = Protein binding in mouse plasma assessed as unbound fraction at 10 uM after 6 hrs by LC-MS/MS analysis; type: ADME, cell-free; summary of the method: as §2
Saccharomyces cerevisiae [15] = test: Binding affinity to Saccharomyces cerevisiae alpha-glucosidase assessed as protein with beta-sheet structure at 0.64 ug/ml by CD spectroscopic method (reference value: 68%); conditions: dose 0.64 µg/ml; summary of the method: as §3
[16] = Thermodynamic solubility of compound in phosphate buffer at 1 mg/ml at pH 7.4 after 24 hrs by HPLC analysis; type: physicochemical; conditions: read-out: Therm_solubility
Summary of the method: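 1 mg compound incubated in 1 mL phosphate buffer saline (pH 7.4) for 24 h with vortexing at 500 rpm. Samples were then centrifuged and the supernatant injected into HPLC to quantify dissolved compound.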

Alpha-mannosidase = target: T1, Alpha-mannosidase (Canavalia ensiformis, UniProt C0HJB3); test: Inhibition of jack bean alpha-mannosidase using […] as substrate incubated for 10 mins by spectrophotometric method
T1 sequence (C0HJB3 whole entry): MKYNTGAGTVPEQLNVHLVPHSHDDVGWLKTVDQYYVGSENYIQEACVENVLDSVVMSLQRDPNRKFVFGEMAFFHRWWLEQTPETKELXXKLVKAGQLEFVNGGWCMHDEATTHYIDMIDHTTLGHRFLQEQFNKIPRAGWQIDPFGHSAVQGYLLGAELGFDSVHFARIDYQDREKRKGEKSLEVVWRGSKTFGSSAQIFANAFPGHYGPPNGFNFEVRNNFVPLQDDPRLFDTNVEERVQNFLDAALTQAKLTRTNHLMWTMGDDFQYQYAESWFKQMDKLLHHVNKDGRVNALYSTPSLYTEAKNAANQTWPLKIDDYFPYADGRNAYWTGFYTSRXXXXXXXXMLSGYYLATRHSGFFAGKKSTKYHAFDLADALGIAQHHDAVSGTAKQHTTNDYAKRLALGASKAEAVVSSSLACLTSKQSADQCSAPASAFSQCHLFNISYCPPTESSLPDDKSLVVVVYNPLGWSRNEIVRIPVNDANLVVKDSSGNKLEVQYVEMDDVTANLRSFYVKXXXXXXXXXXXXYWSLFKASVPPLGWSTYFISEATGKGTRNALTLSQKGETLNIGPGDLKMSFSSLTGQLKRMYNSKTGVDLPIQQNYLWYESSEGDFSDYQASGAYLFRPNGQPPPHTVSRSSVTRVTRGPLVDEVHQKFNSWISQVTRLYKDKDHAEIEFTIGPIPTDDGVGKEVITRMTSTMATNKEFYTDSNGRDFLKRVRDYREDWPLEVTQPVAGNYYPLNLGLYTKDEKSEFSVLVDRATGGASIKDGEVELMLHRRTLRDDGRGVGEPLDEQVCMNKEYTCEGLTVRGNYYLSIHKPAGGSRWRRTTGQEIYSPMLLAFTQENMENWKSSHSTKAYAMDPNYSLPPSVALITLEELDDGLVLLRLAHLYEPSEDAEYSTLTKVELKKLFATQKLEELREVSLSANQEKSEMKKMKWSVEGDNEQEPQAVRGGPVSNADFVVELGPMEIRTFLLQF

[17] = Protein binding in human plasma assessed as bound fraction at 10 uM after 6 hrs by LC-MS/MS analysis; type: ADME, cell-free; conditions: read-out: PPB (converted); summary of the method: as §2
[18] = Clearance in rat; type: ADME; conditions: in vivo

For `CCOC(=O)c1ccc(-n2c(/C=C3\OC(=O)c4c3cc(C)[nH]c4=O)ccc2CO)cc1`, the Papp at 4 h [1] was 15 ×10⁻⁶ cm/s, the clearance [2] was 15.1 mL/min/kg and the remaining at 6 h, 10 µM [3] was 15%. It also gave a remaining at 6 h, 10 µM [4] of 56.7%, a half-life at 1 µM [5] of 13 min and an IC50 [6] of 0.56 µM. The metabolised at 1 h, 1 µM [7] was 99%, the half-life at 1 µM [8] was 9 min and the inhibition (Rattus norvegicus) was “inactive”. For the same compound, the Activity (Saccharomyces cerevisiae [9]) was 6.6%, the CLint [10] was 74.1 µL/min/mg and the fraction unbound at 6 h, 10 µM [11] was 0.0156. The CLint [12] was 54.4 µL/min/mg, the Activity (Saccharomyces cerevisiae [13]) was “Active” and the fraction unbound at 6 h, 10 µM [14] was 0.0899. The Activity (Saccharomyces cerevisiae [15]) was 58.9%, the solubility thermodynamic at 24 h [16] was 0.1 µg/mL (≈ 0.238 µM) and the IC50 (Alpha-mannosidase) was 41.2 µM. The fraction unbound at 6 h, 10 µM [17] was 0.107 and the clearance [18] was 35.2 mL/min/kg.
